Assay outcomes from PubChem.
Rows were chosen to be rich in hits. Some 1.6% of all compounds tested hit in one or more screens of this group.
PG9 binder = binders of HIV-1 gp120 antibody PG9, primary screen, biochemical, TR-FRET; TR-FRET gp120-PG9 antibody binding; inhibition, % at 6.7 µM; 0.43% of 360,000 active; in the data active = inhibition above about 8.5%
NR2E3 ag-1 = inhibitors of NR2E3-RetCOR corepressor binding, primary screen, NR2E3 agonist project, biochemical, TR-FRET, GST-NR2E3, biotin-RetCOR | inhibition of corepressor binding, % at 4.78 µM | 0.12% of 320,000 active | 1536-well | AID 2300, 2010 | Photoreceptor-specific nuclear receptor (Homo sapiens), Q9Y5X4;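 active = percent inhibition above the cutoff of mean plus 3 SD of all tested compounds, set per screening campaign, cut at about 20% in these data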;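 note: 0% = DMSO wells and 100% = biotin wells as full block of FRET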
Target sequence (Q9Y5X4 whole entry, looked up): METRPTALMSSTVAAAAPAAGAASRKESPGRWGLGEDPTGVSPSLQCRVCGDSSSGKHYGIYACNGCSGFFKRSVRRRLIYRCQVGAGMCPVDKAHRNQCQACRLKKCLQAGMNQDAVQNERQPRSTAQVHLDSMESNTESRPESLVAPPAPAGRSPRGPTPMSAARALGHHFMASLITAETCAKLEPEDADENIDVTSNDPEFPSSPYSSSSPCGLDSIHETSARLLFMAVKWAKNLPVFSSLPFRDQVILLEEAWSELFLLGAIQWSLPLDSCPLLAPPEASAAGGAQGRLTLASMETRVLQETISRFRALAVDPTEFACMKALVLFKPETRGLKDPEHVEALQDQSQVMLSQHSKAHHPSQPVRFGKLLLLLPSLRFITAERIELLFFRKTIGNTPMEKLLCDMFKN
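Test system: GST-NR2E3 and biotin-RetCOR proteins | Quantity: 1.35 nM GST-tagged NR2E3 final | Medium: Tris pH 7.5 | Also added: 7 nM biotin-RetCOR | Dosing: Compound at 4.8 µM, single dose | Timing: 5 h at 4 °C | Detection: Time-resolved FRET | Read-out basis: Percent inhibition | Benchmarks: Biotin wells as high control, 0.6% DMSO wells as low control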
NR1D1 modulator = modulators of Rev-erb alpha DNA binding, primary screen, biochemical, FITC-DNA, fluorescence polarization, uHTS; Nuclear receptor subfamily 1 group D member 1 (Homo sapiens), P20393; Rev-erbα–FITC-DNA binding, 90 min; activity, % at 10 µM; 0.79% of 370,000 active; AID 1259318, 2017;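 active = activity above about 14%, limit read from the data; passing the limit was not always enough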;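 note: 0% = DMSO wells with 35 nM protein and 100% = DMSO wells with 750 nM protein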
VLA-4 inh = inhibition in human VLA-4 binding assay, primary screen, VLA-4 allosteric modulator project, MLPCN library, flow cytometry, VLA-4 expressing cells | inhibition, % (about 7 µM as worked out from the volumes in the protocol) | 0.2% of 330,000 active | AID 2557, 2010 | ligand binding flow cytometry; in the data active = inhibition above about 50%
NR2E3 ag-2 = NR2E3 agonists in two-hybrid cells, primary screen, cell-based, luminescence, CHO-S, Gal4-NCOR/VP16-NR2E3; Photoreceptor-specific nuclear receptor (Homo sapiens), Q9Y5X4; luciferase; inhibition of corepressor binding, % at 3.98 µM; 0.35% of 360,000 active;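 active = inhibition above the mean of all tested compounds plus 3 SD, cut at about 70% in these data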;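 note: 0% = DMSO with NR2E3 transfected cells and 100% = cells lacking NR2E3 construct; higher means lower luciferase signal from less NR2E3 corepressor binding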
PG9 binder conf = binders of anti-gp120 antibody PG9, confirmation, biochemical, TR-FRET. shares compounds with PG9 binder. inhibition, % at 6.7 µM. TR-FRET PG9 antibody binding. AID 651571, 2012. 90% of 1,500 active; in the data active = inhibition above about 9%
PGV04 counter = binders of control antibody PGV04, counter-screen for PG9 antibody binder project, biochemical, TR-FRET, distinct HIV envelope site. shares compounds with PG9 binder. TR-FRET PGV04 antibody-gp120 binding. inhibition, % at 6.7 µM. 95% of 1,500 active. AID 651604, 2012; in the data active = inhibition above about 9.5%
An asterisk follows results filed as active; · = no result given.

SMILES	PG9 binder	NR2E3 ag-1	NR1D1 modulator	VLA-4 inh	NR2E3 ag-2	PG9 binder conf	PGV04 counter
Cc1ccc(C(=O)C2=C(O)C(=O)N(CCCN3CCOCC3)C23C(=O)N(C)c2ccccc23)o1 (stereo not drawn)	9.1*	8	-5	2	5	19*	23*
c1ccc2cc(Cn3ccc4ccc(-c5ccc6cc[nH]c6c5)cc43)ccc2c1	·	·	7	·	·	·	·
O=C1C(=O)N(Cc2cccnc2)C(c2ccc(Br)cc2)/C1=C(\O)c1ccc2c(c1)OCCO2 (stereo not drawn)	21*	15	-1	0	-34	31*	37*
COc1cccc2cc(C(=O)C3=C(O)C(=O)N(CCN(C)C)C3c3ccc(F)cc3)oc12 (stereo not drawn)	21*	9	1	5	-13	31*	41*
Cc1ccc(Cn2cc(S(=O)(=O)c3ccc(Cl)cc3)c(=O)c3cc(F)ccc32)cc1	8.7*	4	0	16	-9	12*	21*
S=c1nc[nH]c2c1[nH]c1ccc(Cl)cc12	34*	-2	-7	-5	-45	15*	17*
Cc1ccc2cc3cc(C(=O)NCCC(C)C)oc3nc2c1	0	-1	9	4	-8	·	·
CC(C)[C@H](NC(=O)[C@@H]1CCCN1)C(=O)N1CCC2CCN(S(=O)(=O)c3ccccc3)CC21 (stereo partly drawn)	·	·	-5	·	·	·	·
NC(=O)NOCc1ccc(Cl)cc1Cl	-1	2	-2	4	-12	·	·
COc1ccc2cc(CN(CC3COCCO3)S(=O)(=O)c3ccc(Cl)cc3)c(=O)[nH]c2c1 (stereo not drawn)	24*	-1	2	0	-45	26*	31*
CCN1C(=O)C2(C(C(=O)c3cc4ccccc4o3)=C(O)C(=O)N2CCCN2CCOCC2)c2ccccc21 (stereo not drawn)	36*	10	-4	-5	-38	45*	55*
CCN(C(=O)COC(=O)/C(C#N)=C/c1ccc(N(C)C)cc1)C1CCS(=O)(=O)C1 (stereo not drawn)	-3	·	12	12	-13	·	·
N#Cc1cn(-c2ccccc2)nc1-c1ccc2c(c1)OCCO2	24*	0	21	-1	-47	20*	28*
CSc1ncccc1C(=O)OCC(=O)Nc1ccc(Cl)cn1	17*	·	-3	1	-15	9.9*	15*
Cc1ccc(-c2nc3ccccc3s2)cc1NC(=S)NC(=O)c1ccccc1	0	0	-1	-2	-118	·	·
CC(=O)OC1CC(C)(C)N(OC(=O)c2ccc(N)cc2)C(C)(C)C1	29*	-1	0	6	-23	32*	43*
N=c1oc2ccccc2cc1-c1nc(-c2ccc(Cl)cc2)cs1	10*	2	1	-107	4	8.8*	13*
CCOc1ccc(/C(O)=C2/C(=O)C(=O)N(c3ccccn3)C2c2ccc(F)cc2)c(C)c1 (stereo not drawn)	10*	8	3	10	-22	18*	24*
Cc1nn(C)cc1C(C)NC(=O)c1cc(COc2c(F)cccc2F)on1 (stereo not drawn)	0	3	1	-7	7	·	·
CCN(CC)CCCN1C(=O)C(O)=C(C(=O)c2cc3cccc(OC)c3o2)C1c1ccncc1 (stereo not drawn)	15*	11	-1	-5	-18	26*	37*
Cc1ccc(SCCC(=O)Nc2ccc(OCc3ccccc3)cc2)cc1	9.2*	4	3	18	-30	15*	19*
CSc1ncccc1C(=O)OCc1ccc(C#N)cc1	9.8*	5	2	8	6	15*	20*
COc1cccc(C(=O)Nc2cc(C(=O)NCc3ccc(C)cc3)ccc2N2CCC3(CC2)CC(c2ccccc2)=NO3)c1	11*	7	2	-8	-55	4	6
COC(=O)C1[C@H]2C[C@H]3c4[nH]c5ccccc5c4CCN3C[C@@H]2CC[C@@H]1O (stereo partly drawn)	·	·	-3	·	·	·	·
O=C(O)c1cccc(N2C(=O)c3cc4cccc(Br)c4cc3C2=O)c1	14*	15	5	1	-9	16*	22*
SMILES	PG9 binder	NR2E3 ag-1	NR1D1 modulator	VLA-4 inh	NR2E3 ag-2	PG9 binder conf	PGV04 counter
Clc1ncnc2c1oc1ccccc12	-1	-2	-2	9	-159	·	·
N#C/C(=C\c1cccn1S(=O)(=O)c1ccccc1)S(=O)(=O)c1ccc(F)cc1	4	·	6	·	-15	·	·
N#Cc1c(N)nc(SCc2ccccn2)c(C#N)c1-c1cccs1	-2	-2	-1	·	28	·	·
CCOc1ccc(CCNC(=O)c2ccc3nc(N4CCOCC4)sc3c2)cc1OCC	-1	0	-2	17	-4	·	·
C[C@@H]1COc2cc(Br)ccc2S(=O)(=O)N1Cc1cn(CCC2OCCCO2)nn1	·	·	-1	·	·	·	·
O=C(Nc1ccc(Br)cc1)c1cccc(S(=O)(=O)Nc2ccccn2)c1	-2	3	0	16	21	·	·
Cc1cc(Cl)ccc1OC(C)c1nnc(N)s1 (stereo not drawn)	10*	3	-1	6	8	7	9
COc1ccc(-n2c(-c3ccc(Cl)cc3)c[n+]3c2CCc2ccccc2-3)cc1	-3	3	2	1	-2	·	·
Cc1cc(C(=O)OC(C)C(=O)Nc2cccc(Cl)c2)on1 (stereo not drawn)	-1	·	5	·	-4	·	·
O=C(Nc1nc(-c2ccccc2)nc2ccccc12)c1ccc(F)cc1	11*	4	2	6	1	16*	27*
